Rows were chosen to be rich in hits. Some 3.7% of all compounds tested hit in one or more screens of this group.
Arbovirus inh = antivirals against arbovirus infection, primary screen, cell-based, full library, 10K replicate subset | arbovirus infection cell-based antiviral screen | inhibition, % at 10 µM | 200,000 compounds, 0.37% hits | AID 1251, 2008; in the data active = inhibition above about 30%
MDM2 E3 inh = MDM2-luciferase reporter signal enhancers, primary screen, MDM2 E3 ligase inhibitor project, cell-based, luminescence, 1536-well. cell-based MDM2 ubiquitination luciferase reporter, 2 h; 0 = plate control, 100 = twice control, blank-subtracted. signal enhancement, % at 5 µM. 210,000 compounds, 0.11% hits. AID 1230, 2008;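 active = signal enhancement of 30% or more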;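 also: luminescence tracks abundance of the self-degrading MDM2-luciferase fusion protein; higher signal means inhibition of MDM2 E3 ligase activity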
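Assay system: mammalian cells stably expressing self-ubiquitinating, self-degrading MDM2 E3–luciferase fusion. Quantity: 2000 cells in each well. Medium: DMEM culture medium. Compound dosing: single-point 5 µM. Timing: cell settling 4 h, compound treatment 2 h, both 37 °C. Technique: luciferase luminescence. Read-out basis: percent signal gain over controls, blank-subtracted. Benchmarks: plate controls and plate blanks.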
PKD1 kinase inh = inhibitors of human PKD1 kinase, biochemical, fluorescence polarization; Serine/threonine-protein kinase D1 (Homo sapiens), Q15139; PKD1 kinase fluorescence polarization assay; inhibition, % (no concentration beside the values); 200,000 compounds, 0.056% hits; AID 797, 2007; in the data active = inhibition above about 50%
ROMK primary = ROMK potassium channel modulators, primary screen, cell-based, thallium flux, MLSMR library. ATP-sensitive inward rectifier potassium channel 1 (Homo sapiens), P48048. Tet-inducible ROMK, thallium flux fluorescence; actives lie on both sides. B-score at 10 µM. 130,000 compounds, 2% hits. AID 1918, 2009;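 active = signal ratio slope over the read window, or its plate-corrected B-score, at least 3 SD from the plate mean, either direction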;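 also: B-score of the F/F0 ratio slope over 7 to 12 s after thallium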
Target sequence (P48048 whole entry, looked up): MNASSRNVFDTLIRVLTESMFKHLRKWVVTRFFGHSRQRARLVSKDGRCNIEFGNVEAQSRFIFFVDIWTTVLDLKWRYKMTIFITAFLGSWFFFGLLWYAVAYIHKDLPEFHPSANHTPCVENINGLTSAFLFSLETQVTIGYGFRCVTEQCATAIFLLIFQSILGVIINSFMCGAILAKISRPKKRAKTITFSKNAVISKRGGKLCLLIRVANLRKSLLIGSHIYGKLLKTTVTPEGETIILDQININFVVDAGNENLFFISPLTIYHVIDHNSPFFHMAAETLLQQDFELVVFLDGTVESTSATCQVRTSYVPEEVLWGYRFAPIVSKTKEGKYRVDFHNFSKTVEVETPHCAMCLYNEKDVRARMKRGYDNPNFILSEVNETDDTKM
KCC2 mod = KCC2 cotransporter modulators, thallium flux, primary screen, cell-based, HEK293 KCC2, FluoZin-2 fluorescence, MLSMR. B-score of Tl+ flux slope (higher = more flux/activation; lower = inhibition) at 10 µM. KCC2 cells, thallium flux FluoZin-2 fluorescence. AID 1456, 2008. Solute carrier family 12 member 5 (Homo sapiens), Q9H2X9. 190,000 compounds, 2.2% hits;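 active = thallium flux slope and its plate-corrected score both differing from the plate sample mean at a set confidence after two filtering rounds, in either direction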;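 also: slope of fluorescence scaled to starting intensity during 10 to 20 s after thallium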
Calpain2 inh = inhibitors of pig calpain II, primary screen, biochemical, fluorogenic peptide substrate, 1536-well; purified calpain II, 30 min; inhibition, % at 16 µM; 220,000 compounds, 0.37% hits; AID 1236, 2008;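 active = inhibition above about 50%, limit read from the data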
ROMK retest = ROMK channel modulator hit retest, confirmation, cell-based, thallium flux, duplicate, resupplied hits; shares compounds with ROMK primary; fluorescence ratio; hits give low values; normalized thallium flux (F/F0 slope) at 10 µM; 3,000 compounds, 54% hits; AID 1917, 2009;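 active = Flux at 10 µM at least 3 SD below or above vehicle control mean in one or both replicates; inconclusive = no clear call, values can overlap the other calls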
* marks the source's active call; other numbers are inactive results.

Results for CN(C)CCN1CC(O)=C(c2nc3ccccc3s2)C1=N ?
MDM2 E3 inh: -5; KCC2 mod: -1.2; Calpain2 inh: 1

Results for CC(Oc1ccccc1)C(=O)Nc1cccc(NC(=O)c2ccco2)c1 (stereo unspecified) ?
MDM2 E3 inh: -5; KCC2 mod: 0.85; Calpain2 inh: 10

Results for Cc1oc2c(c1C(=O)c1ccccc1)C(=O)C(=O)c1ccccc1-2 ?
Arbovirus inh: -41; MDM2 E3 inh: -6; PKD1 kinase inh: 0; KCC2 mod: -1.8; Calpain2 inh: -8; ROMK retest: inconclusive

What do the screens show for `Cc1ccc(N/C=C(\C#N)S(=O)(=O)c2ccccc2)cc1`?
Arbovirus inh: -3; MDM2 E3 inh: -2; PKD1 kinase inh: -5; ROMK primary: 2.5*; KCC2 mod: 0.82; Calpain2 inh: 13; ROMK retest: 0.078

Results for CN1C2CCC1CC(NC(=O)CSCc1ccc(Cl)cc1Cl)C2 (stereo unspecified) ?
MDM2 E3 inh: 0; KCC2 mod: -0.23; Calpain2 inh: -25

What do the screens show for `Cc1cc(Cl)c(OCCCNCc2ccccc2)c(Br)c1`?
Arbovirus inh: -36; MDM2 E3 inh: -8; PKD1 kinase inh: 17; ROMK primary: -5.2*; KCC2 mod: -0.67; Calpain2 inh: -4; ROMK retest: 0.053*

Results for O=S(=O)(/N=C(/Sc1ccccc1)c1ccccc1)c1ccccc1 ?
Arbovirus inh: 0; MDM2 E3 inh: 0; PKD1 kinase inh: 3; ROMK primary: -2.8*; KCC2 mod: 0.17; Calpain2 inh: -24; ROMK retest: 0.05*

Results for O=C(NCC(O)CO)c1ccc2[nH]c3ccccc3c2c1 (stereo unspecified) ?
Arbovirus inh: -2; MDM2 E3 inh: -2; PKD1 kinase inh: -6; KCC2 mod: -0.063; Calpain2 inh: -146; ROMK retest: 0.077

How did Cc1ccc(SCCNC(=O)/C=C/c2ccc([N+](=O)[O-])cc2)cc1 do in these assays?
Arbovirus inh: 7; MDM2 E3 inh: -5; PKD1 kinase inh: -8; ROMK primary: -0.51; KCC2 mod: -2.8; Calpain2 inh: 33

How did CCC(c1nnnn1Cc1ccc(F)cc1)N1CCN(C2CCCCC2)CC1 (stereo unspecified) do in these assays?
Arbovirus inh: -4; MDM2 E3 inh: 8; PKD1 kinase inh: 3; ROMK primary: -3*; Calpain2 inh: 0; ROMK retest: inconclusive

How did C=CCCC(=O)Nc1ccc(Br)cn1 do in these assays?
Arbovirus inh: -20; MDM2 E3 inh: -7; PKD1 kinase inh: -4; ROMK primary: 2.5*; Calpain2 inh: -20; ROMK retest: 0.076

Results for CC(=O)c1cc2c(cc1NS(=O)(=O)c1ccccc1F)OCO2 ?
Arbovirus inh: -5; MDM2 E3 inh: -8; PKD1 kinase inh: -11; ROMK primary: 0.012; KCC2 mod: 0.71; Calpain2 inh: 9

How did COc1ccc(/C=C/C(=O)c2ccccc2O)cc1 do in these assays?
Arbovirus inh: -7; PKD1 kinase inh: -10; ROMK primary: 0.034; KCC2 mod: 1.2; Calpain2 inh: 24

What do the screens show for `CCNC(=O)NCc1c(C)c(C)n(Cc2ccccc2)c1-n1cccc1`?
Arbovirus inh: 1; MDM2 E3 inh: 0; PKD1 kinase inh: 0; ROMK primary: 0.015; KCC2 mod: 0.71; Calpain2 inh: 50

Results for O=C(Cc1ccccc1[N+](=O)[O-])NCc1ccc(Cl)cc1 ?
Arbovirus inh: -4; MDM2 E3 inh: -3; PKD1 kinase inh: -10; ROMK primary: -1.5; KCC2 mod: 1.5; Calpain2 inh: 5

What do the screens show for `Cc1cc(C(=O)N/N=C/c2ccc[nH]2)no1`?
Arbovirus inh: 3; MDM2 E3 inh: -10; PKD1 kinase inh: 3; ROMK primary: 0.39; KCC2 mod: 0.011; Calpain2 inh: 39

How did COc1cc(C2Oc3ccccc3C=C2[N+](=O)[O-])cc(OC)c1OC (stereo unspecified) do in these assays?
MDM2 E3 inh: -7; ROMK primary: -7*; KCC2 mod: -2.2; Calpain2 inh: -10; ROMK retest: 0.033*

What do the screens show for `Clc1ccc(-c2c[n+](Cc3ccc(Br)cc3)c3n2CCCCC3)cc1`?
MDM2 E3 inh: -13; ROMK primary: -4.2*; KCC2 mod: -0.97; Calpain2 inh: -1; ROMK retest: 0.075

Results for C=CCn1c(SCC(=O)Nc2ccccc2-c2ccccc2)nc2cc(C(=O)O)ccc2c1=O ?
Arbovirus inh: 2; MDM2 E3 inh: -16; PKD1 kinase inh: 0; ROMK primary: 0.43; KCC2 mod: -1.6; Calpain2 inh: -18

How did CCCCCCCCn1c2c(c(=N)c3ccccc31)CCC2 do in these assays?
Arbovirus inh: -37; MDM2 E3 inh: -27; PKD1 kinase inh: -3; ROMK primary: -6.6*; KCC2 mod: -0.77; Calpain2 inh: 49; ROMK retest: 0.039*

How did CCN(CC)C(=O)CSc1nc2c(sc(=S)n2-c2ccccc2)c(=O)n1Cc1ccco1 do in these assays?
Arbovirus inh: -14; MDM2 E3 inh: 7; PKD1 kinase inh: -2; ROMK primary: -0.29; KCC2 mod: -1.8; Calpain2 inh: 1

What do the screens show for `N#C/C(=C\c1cccc(Cl)c1)c1n[nH]c(Cn2cncn2)n1`?
Arbovirus inh: 2; MDM2 E3 inh: -21; PKD1 kinase inh: -10; ROMK primary: -2.6*; KCC2 mod: -1.7; Calpain2 inh: -32; ROMK retest: 0.053*

Results for CCOC(=O)Cn1c(=N)n(CCOc2ccc(OC)cc2)c2ccccc21 ?
Arbovirus inh: -5; MDM2 E3 inh: -14; PKD1 kinase inh: 1; ROMK primary: -2.6*; KCC2 mod: -0.093; Calpain2 inh: -3; ROMK retest: 0.06*

Results for CN(C)c1ccc(/C=N/NC(=O)CN2CCN(c3ccc(F)cc3)CC2)cc1 ?
Arbovirus inh: 0; MDM2 E3 inh: 10; PKD1 kinase inh: -14; ROMK primary: 0.49; KCC2 mod: 1.6; Calpain2 inh: -20

Results for CCOC(=O)Cn1c(=N)n(CCOc2ccc3ccccc3c2)c2ccccc21 ?
Arbovirus inh: -6; MDM2 E3 inh: -12; PKD1 kinase inh: 7; ROMK primary: -4.2*; Calpain2 inh: -17; ROMK retest: 0.056*
